Rows were chosen to be rich in hits. Some 1.7% of all compounds tested hit in one or more screens of this group.
STEP inh: STEP phosphatase inhibitors, primary screen, biochemical, fluorescence intensity, uHTS | recombinant STEP, OMFP fluorogenic substrate | inhibition, % at 20 µM | 360,000 compounds, 0.25% hits | AID 588621, 2011;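 active means inhibition at 20 µM, scaled per plate between control wells, above about 37%, limit read from the data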;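 further: 0% = DMSO with enzyme and substrate and 100% = substrate only without enzyme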
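Measure: Control-normalized % inhibition with plate pattern correction | Test system: STEP phosphatase, cell-free reaction | Medium: pH 6.0 Bis-Tris with DTT and Tween 20 | Technique: Fluorescence, 480/540 nm | Times: Reaction 20 min, ambient temperature | Doses: Single compound dose of 20 µM, 1% DMSO final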
Scp-1 inhibitor: Scp-1 phosphatase inhibitors, primary screen, biochemical, colorimetric, uHTS; inhibition, % at 20 µM; AID 493091, 2011; Carboxy-terminal domain RNA polymerase II polypeptide A small phosphatase 1 (Homo …; 340,000 compounds, 0.88% hits; Recombinant Scp1, phosphopeptide, malachite green phosphate absorbance;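 active means inhibition above about 50% at 20 µM, limit read from the data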;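 further: plate controls were DMSO wells with enzyme for no effect and wells lacking enzyme for full effect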
Target sequence (Q9GZU7 76-261 limits assumed): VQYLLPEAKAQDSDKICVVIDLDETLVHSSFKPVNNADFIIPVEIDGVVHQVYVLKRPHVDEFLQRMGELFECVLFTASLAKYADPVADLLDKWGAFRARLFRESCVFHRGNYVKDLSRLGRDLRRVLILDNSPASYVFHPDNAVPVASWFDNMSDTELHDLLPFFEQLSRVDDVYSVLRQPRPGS
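System: truncated SCP-1 phosphatase (76-261aa); medium: Tris acetate buffer pH 5.5 with MgCl2 and Tween-20; incubation: 45 min room-temperature reaction, 5 min colour, 30 min stabiliser; compound: single 20 µM dose, 1% DMSO; reagent: Phosphorylated 17-residue peptide substrate; read-out: % inhibition at 20 µM; technique: colorimetric free-phosphate detection, absorbance 630 nm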
CASP6 VEID inh: human caspase-6 inhibitors, primary screen, biochemical, VEID-R110 fluorescence, single point, set 2 | P55212 | purified caspase-6, Z-VEID-R110 cleavage fluorescence | inhibition, % at 12.5 µM | 350,000 compounds, 0.53% hits;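 active means mean inhibition across replicates at least about 35%, with every replicate also reaching that limit, limit read from the data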;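 further: 0% = median of neutral control wells and 100% = no fluorescence left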
Target sequence (P55212 24-179 limits assumed): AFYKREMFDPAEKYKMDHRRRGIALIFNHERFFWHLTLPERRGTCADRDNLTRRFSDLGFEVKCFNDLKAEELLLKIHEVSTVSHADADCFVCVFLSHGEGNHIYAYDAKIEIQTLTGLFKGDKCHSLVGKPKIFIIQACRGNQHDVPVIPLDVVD
Target sequence (P55212 194-293 limits assumed): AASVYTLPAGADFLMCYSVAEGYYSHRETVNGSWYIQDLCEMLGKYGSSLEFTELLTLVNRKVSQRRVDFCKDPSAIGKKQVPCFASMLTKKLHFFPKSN
LMPTP block: LMPTP phosphatase inhibitors, primary screen, biochemical, fluorescence intensity, uHTS; recombinant LMPTP-A, OMFP fluorogenic substrate; inhibition, % at 20 µM; 360,000 compounds, 0.22% hits; Low molecular weight phosphotyrosine protein phosphatase (Homo sapiens), P24666; AID 651560, 2012;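 active means compounds that cut the enzyme signal by at least half of the control window in the single-dose screen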;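 further: plate controls were DMSO wells with enzyme plus substrate for no effect and substrate without enzyme for full effect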
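material = LMPTP-A | quantity = 0.625 nM enzyme | reagent = OMFP substrate, 400 µM final | buffer or medium = Bis-Tris pH 6.0, DTT, detergent | detection = endpoint fluorescence intensity from OMFP dephosphorylation | dosing = single 20 µM dose | read-out basis = % inhibition relative to no-enzyme and uninhibited control wells | control set = no-enzyme and uninhibited controls | timing = 50 min at room temperature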
SUMO1-SIM PPI: modulators of SUMO1 protein-protein interactions, primary screen, biochemical, uHTS. Small ubiquitin-related modifier 1 (Homo sapiens), P63165. SUMO1 binding to a labelled peptide, TR-FRET, 1 h. inhibition, % at 20 µM. 360,000 compounds, 0.33% hits. AID 602429, 2012; in the data active means inhibition above about 37%
Target sequence (P63165 whole entry, looked up): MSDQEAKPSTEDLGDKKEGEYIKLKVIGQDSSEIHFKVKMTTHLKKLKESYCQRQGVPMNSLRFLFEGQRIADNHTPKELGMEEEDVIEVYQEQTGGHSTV
DNMT1 inh: human DNMT1 methyltransferase inhibitors, primary screen, biochemical, molecular beacon, fluorescence, HinP1I cleavage, uHTS. 360,000 compounds, 0.83% hits. AID 588458, 2011. inhibition (reported as % activation of signal), % at 10 µM; in the data active means inhibition above about 50%
Numbers without * were called inactive; nt = no result given; ! = repeats disagree.

SMILES	STEP inh	Scp-1 inhibitor	CASP6 VEID inh	LMPTP block	SUMO1-SIM PPI	DNMT1 inh
CCOC(=O)C1(CCCc2ccccc2)CCN(C2CCC2)CC1	-2	1	1	0	0	2
C[C@]12CC[C@H](O)CC1=CC(=O)C1C2CC[C@]2(C)C(=O)[C@H](O)CC12 (stereo partly specified)	-1	-10	7	1	-3	-1
O=C(Cc1cc(=O)oc2cc(O)ccc12)NN=Cc1ccc(N(CCCl)CCCl)cc1	-3	-1	0	2	92*	-3
COCCO[C@H]1CCC2C3CC=C4C[C@@H](O)CC[C@]4(C)C3CC[C@@]21C (stereo partly specified)	0	-10	-8	-1	7	1
CC1=NCCc2c1[nH]c1cc(O)ccc21	-3	-11	-52	2	-41	163*
Cc1cc(C(C#N)c2ccc(Cl)cc2)c(Cl)cc1NC(=O)c1cc(I)cc(I)c1O (stereo unspecified)	10	9	4	6	51*	74*
C[C@H]1OC[C@@H](C[N+](C)(C)C)O1	1	101*	-8	-3	1	-29
N[C@@H](Cc1c[nH]c2ccccc12)c1nnc(SCc2ccc(F)cc2)o1	4	-13	nt	-2	3	0
CCCNC(=O)N1C2CCC1CC(O)(c1cccnc1)C2 (stereo unspecified)	-2	-5	nt	-2	-2	1
c1ccc2c(c1)[IH]c1ccccc1-2	1	8	-1	12	-1	53*
O=C1NC(=O)N(Cc2ccc(F)cc2)C(=O)/C1=C\c1ccc([N+](=O)[O-])s1	6	5	32	27	58*	49
CC(=O)c1c(C)n(C2CCCCC2)c2ccc(O)cc12	1	-1	0	2	2	-2
Cc1ccc2c(c1)C1CN(C)CCC1N2C(=O)Nc1cccc(Cl)c1 (stereo unspecified)	-2	-3	nt	1	-2	-5
O=C1C(Cl)=CC(=Nc2ccc(O)cc2)C=C1Cl	-3	1	40*	-2	8	-26
CCCCNC(C)Cc1ccccc1 (stereo unspecified)	-1	-6	-1	-1	1	-4
Cc1cc(/C=C2\C(=O)NC(=O)N(c3cccc(Br)c3)C2=O)c(C)n1C	-3	-14	nt	0	1	8
CCOc1ccc(-n2c(-c3cccs3)nc3ccccc3c2=O)cc1	-1	-2	1	2	-10	-1
Cc1cc(C)cc(N2C(=O)NC(=O)/C(=C\c3cccn3-c3ccc(Cl)cc3)C2=O)c1	1	-10	nt	-1	7	17
C[CH2][Hg][S]c1ccccc1C(=O)O	2	101*	49*	2	10	26
O=C(O)c1cc[c]([Hg][Cl])cc1	-3	96*	nt	-1	0	29
CCC1(CCO)C(=O)NC(=S)NC1=O	-2	1	-3	-2	-2	-1
Cn1c(O)c(C(=Nc2ccccc2)SCc2ccccc2Cl)c(=O)n(C)c1=O	1	-5	1	1	9	-1
COc1cc(C(c2c(C)[nH]n(-c3ccccc3)c2=O)c2c(C)[nH]n(-c3ccccc3)c2=O)cc(OC)c1OC	2	6	21	9	54*	9
N#CCCn1cc(C(=O)Nc2ccc(F)cc2)c(-c2ccc([N+](=O)[O-])cc2)n1	-2	6	-5	2	-4	-2
Cc1ccc(Cn2ccccc2=N)cc1	1	-12	3	-3	-2	1
SMILES	STEP inh	Scp-1 inhibitor	CASP6 VEID inh	LMPTP block	SUMO1-SIM PPI	DNMT1 inh
Cc1sc2ccccc2c1CC1=NCCN1	1	-1	-8	0	-25	4
CC[n+]1c(-c2ccccc2)c2cc(N)ccc2c2ccc(N)cc21	2	5	99*	72*	-61	2
COC(=O)C1=C(c2ccc(Cl)c(C(F)(F)F)c2)C[C@@H]2CC[C@H]1N2C(=O)NCCNC(C)=O	-1	-3	0	1	8	0
CC1OC(C[N+](C)(C)C)CC1O (stereo unspecified)	-2	-1	17	-1	5	0
Cn1c(=O)[nH]c2nncnc2c1=O	-3	4	43*	-1	-25	-11
CC(=NCc1cccnc1)c1c(O)n(Cc2ccccc2)c(=O)[nH]c1=O	1	0	nt	-2	19	3
O=C1NC(=S)NC(=O)C1=Cc1ccc2c(c1)CCN2CCCCl	60*	91*	nt	77*	76*	102*
Nc1ccc(CC2=NCCN2)cc1	0	-18	-93	-4	-8	57*
COc1ccc(CN2C(=O)NC(=O)/C(=C/c3ccc([N+](=O)[O-])s3)C2=O)cc1	9	14	44*	35	65*	51*
COc1cc2c(cc1OC)-c1c(OC)c(OC)cc3c1C(C2)N(C)CC3 (stereo unspecified)	7	12	69*	7	10	33
CN(C)c1ccc(/C=C/c2cc[n+](C)c3ccccc23)cc1	16	12	-18	55*!	-44	9
COc1cc2c(cc1OC)-c1c3c(cc4c1[C@@H](C2)N(C)CC4)OCO3	7	-7	48*	5	-3	35
COC(=O)c1nc(-c2ccc3c(n2)C(=O)C(N)=C(OC)C3=O)c(N)c(-c2ccc(OC)c(OC)c2O)c1C	3	-8	54*	1	14	86*
COc1ccc(-n2c(/C=C/c3ccc(O)cc3)nc3ccccc3c2=O)cc1	-2	-2	-1	3	-19	-1
CCn1nc(-c2cccs2)nc2c(=O)n(C)c(=O)nc1-2	65*	-7	nt	63*	24	119*
c1ccc2c(c1)-c1cccc3cccc-2c13	2	-13	-5	2	3	-5
COC(=O)C[C@H]1CC[C@H]2NC[C@H](O)COC[C@@H]2O1	nt	nt	1	nt	nt	nt
NC(N)=Nc1ccc2[nH]c3c(c2c1)C[C@@]1(O)[C@H]2Cc4ccc(O)c5c4[C@@]1(CCN2CC1CC1)[C@H]3O5	-2	99*	nt	12	0	27
